Sequences and labels used below:
B1: tRNA (parent)
chain: CUCUCGGUAGCCAAGUUGGUUUAAGGCGCAAGACUUUAAUUUAUCACUACGAAAUCUUGAGAUCGGGCGUUCGACUCGCCCCCGGGAGAUUUUUUCCUCGAGCAA

This sample holds only a part of the variants without activity.

Variants of B1 are the subject of the data set. The data set can be described thus: nonsense suppression (GFP-seq) (ratio to wild type); higher = more function; SUP4oc tRNA, yeast GFP reporter sort-seq. The gist of the method:
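Each variant's nonsense suppression (GFPSEQ) is a cell-share-weighted bin median GFP/RFP relative to the unmutated parent tRNA. Yeast with genome-integrated tRNA variants from a ~3% random-mutation library, a galactose-driven GFP ochre reporter and RFP were grown in raffinose/galactose medium with 80 mg/L adenine, then sorted into GFP/RFP bins for Illumina sequencing. Variants needed ≥100 reads and ≥30 cells.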
Consider CUCUCGGUAGCCAAGCUGGUUUAAGGCGCAAGACUUUAAUUUAUCACUACGAAAUCUUGAGACCGGGCGUUCGACUCGUCCCCGGGAGAUUUUUUCCUCGAGCAA, for which the nonsense suppression came to 0.0784. With CUCUCGGUAGCCAAGGAGGUUUAAGGCGCAAGACUUUAAUUUAUCACUACGAAAUCUUGAGAUCGGGCGUUCGACUCGCCCCCGGGAGAUUUUUUCCUCGAGCAA the figure was 1.05; with CUCUCGGUAGCCAAGGCGGUUUAAGGCGCAAGACUUUAAUUUAUCACUACGAAAUCUUGAGAUCGGGCGUUCGACUCGCCCCCGGGAGAUUUUUUCCUCGAGCAA, 1.05. With CUCUCGGUAGCCAAGUAGGUUUAAGGCGCAAGCCUUUAAUUUAUCACUACGAAAUCUUGAGAUCGGGCGUUCGACCCGAUCCCGGGAGAUUUUUUCCUCGAGCAA the figure was ≤ 0.026; with CUCUCGGUAGCCAAGGUGGUUUAAGGCGCAAGACUUUAAUUUAUCACUACGAAAUCAUGAGAUUGUGCAUUCGACUCGCCCCCGGGAGAUUUUUUCCUCGAGCAA, ≤ 0.026; with CUCUCGGUAGCCAAGGUGGUUUAAGGCGCAAGACUUUAAUUUAUCACUACGAAAUCUUGAGAUCGGGCGUUCGACGCGCCCCCGGCAGAUUUUUUCCUCGAGCAA, ≤ 0.026.

Consider CUCUCGGUAGCCAAGGUGGUUUAAGGCGUAAGACUUUAAUUUAUCACUACGAAAUCUUGAGAUCGGGCGUUCGACUCGCCCCCGGGAGAUUUUUUCCUCGAGCAA, for which the nonsense suppression is 1.11. CUCUCGGUAGCCAAGGUGGUUUAAGGGGCAAGACUUUAAUUUAUCACUACGAAAUCUUGAGAUCGGGCGUUCGACUCGCCCCCGGGAGAUUUUUUCCUCGAGCAA: the nonsense suppression was ≤ 0.026. With CUCUCGGUAGCCAAGCUGGUUUAAGGCGCAAGACUUUAAUUUAUCACUACGAAAUCUUGAGACCGGGCGUUCGACUCGCCCCCGGGAGAUUUUUUCCUCGAGCAA the figure was 1.11; with CUCUCGGUAGCCAAGGUGGUUUAAGGCGCAAGAUUUUAAUUUAUCACUACGAAAUCUUGAGAUCGGGCGUUCGACUCGCCCCCGGGAGAUUUUUUCCUCGAGCAA, ≤ 0.026. For CUCUCGGUAGCCAAGUAGGUUUCAGGCGCAAGACUUUAAUUUAUCACUACGAAAUCUUGAGAUCGGGCGUCCGACUCGCCCCCGGGAGAUUUUUUCCUCGAGCAA, the nonsense suppression is ≤ 0.026.

As for CUCUCGGUAGCCAAGGUGGUUUAAGGCGCAAGACUUUAAUUUAUCACUACGAAAUCUUGAGAUCGGGCGUUCGACUCGCCCGCGGGAGAUUUUUUCCUCGAGCAA, the nonsense suppression is ≤ 0.026. In the case of CUCUCGGUAGCCAAGGAGAUUUAAGGAGCAAGACUUUAAUUUAUCACUACGAAAUCUUGAGAUCGGGCGUUCGACUCGCCCCCGGGAGAUUUUUUCCUCGAGCAA it was ≤ 0.026.

Turning to CUCUCGGUAGCCAAGCUGGUCUAAGGCGCAUGACUUUAAUUUAUCACUACGAAAUCUUGAGAUCGGGCGUUCGACUCGCCCCCGGGAGAUUUUUUCCUCGAGCAA, the nonsense suppression stood at 0.204.

Regarding CUCUCGGUAGCCAAGGUGGUUUAAGGCGCCGGACUUUAAUUUAUCACUACGAAAACAUGAGAUCGGGCGUUCGACUCGCCCCCGGGAGAUUUUUUCCUCGAGCAA, the nonsense suppression was ≤ 0.026. With CUCUCGGUAGCCAAGGUGGUUUAAGGCGCAAGACUUUAAUUUAUCACUACGAAAUCUUGAGAUCGGGCGUUCGACUCGCCCCUGGGAGAUUUUUUCCUCGAGCAA the figure was 0.223; with CUCUCGGUAGCCAAGGUGGUUUAAGGCGCAAGACUUUAAUUUAUCACUACGAAUUCUUGAGAUCGGGCGUUCGACUCGCCCCCGGGAGAUUUUUUCCUCGAGCAA, 1.18.

Consider CUCUCGGUAGCCAAGCUGGUGUAAGGCGCAGCACUUUAAUUUAUCACUACGAAAUCUUGAGAUCGGGCAUCCGAAUCGCCCCCGGAAGAUUUUUUCCUCGAGCAA, for which the nonsense suppression was ≤ 0.026. With CUCUCGGUAGCCAAGGUGGUUUAAGGCGUAAGACUUUAAUUUAUCACUACGAAAUCUUGAGAUCGGGCGUUCGACUCGCCCCCGGGAGCUUUUUUCCUCGAGCAA the figure was ≤ 0.026.

Consider CUCUCGGUAGCCAAGUAGGUUUAAGGCGCGAGACUUUAAUUUAUCACUACGAAAUCUUGAGAUCGGGCGUUCGACUCGCCCCCGGGAGAUUUUUUCCUCGAGCAA, for which the nonsense suppression was 0.369. In the case of CUCUCGGUAGCCAAGGUGGUUUAAGGCGCAAGACUUUAAUUUAUCACUACGAAAUAUGGCGAUCGGGCGUUCGACUCGCCCCCGGGAGAUUUUUUCCUCGAGCAA it was ≤ 0.026. In the case of CUCUCGGUAGCCAAGUAGGUUUACGGCGCAAGACUUUAAUUUAUCACUACGAAAUCUUGAGAUCGGGCGUUCGACUCGCCCCCGGGAGAUUUUUUCCUCGAGCAA it was 0.902; in that of CUCUCGGUAGCCAAGUAGGUUUAGGGCGCAAGACUUUAAUUUAUCACUACGAAAUCUUGAGAUCGGGCGUUCGACUCGCCCCCGGGAGAUUUUUUCCUCGAGCAA, 0.0262. Regarding CUCUCGGUAGCCAAGUAGGUUUAUGGCGCAAGACUUUAAUUUAUCACUACGAAAUCUUGAGAUCGGGCGUUCGACUCGCCCCCGGGAGAUUUUUUCCUCGAGCAA, the nonsense suppression was 0.2. With CUCUCGGUAGCCAAGGUGGUUUAUGGCGCAAGACUUUAAUUUAUCACUACGAAAUCUUGAGAUCGGGCGUUCGACUCGCCCCCGGGAGAUUUUUUCCUCGAGCAA the figure was 0.221. With CUCUCGGUAGCCAAGGUGGUUAAAGGCGCAAGACUUUAAUUUAUCACUACGAAAUCUUGAGAUCGGGCGUUCGACUCGCCCCCGGGAGAUUUUUUCCUCGAGCAA the figure was 0.872. On to CUCUCGGUAGCCAAGGUGGUUUAAGGCGCAAGACUUUAAUUUAUCACUACGAAAUCUUGAGAUCGGGCGUUCGACCCGCCCCCGGGAGAUUUUUUCCUCGAGCAA, for which the nonsense suppression amounted to 1.07. With CUCUCGGUAGCCAAGGUGGUGUAAGGCGCAAGACUUUAAUUUAUCACUACGAAAUCUUGAGAUCGGGCGUUCGACUCGCCCCCGGGAGAUUUUUUCCUCGAGCAA the figure was 1.1; with CUCUCGGUAGCCAAGGUGGUCUAAGGCGCAAGACUUUAAUUUAUCACUACGAAAUCUUGAGAUCGGGCGUUCGACUCGCCCCCGGGAGAUUUUUUCCUCGAGCAA, 0.905. With CUCUCGGUAGCCAAGGUGGUUUAAGGCGCAAGACUUUAAUUUAUCACUACGAAAUCUUGGGAUCGGGCGUUCGACUCGCCCCCGGGAGAUUUUUUCCUCGAGCAA the figure was 0.39; with CUCUCGGUAGCCAAGGUGGUUUAAGGCGCAAGACUUUAAUUUAUCACUACGAAAUCUUGAGAACGGGCGUUCGACUCGCCCCCGGGAGAUUUUUUCCUCGAGCAA, 1.09; with CUCUCGGUAGCCAAGGUGGUUUAAGGCGCAAGACUUUAAUUUAUCACUACGAAAUCUUGAGAUCGGGCGUUCGACUCGCCCCCGUGAGAUUUUUUCCUCGAGCAA, 1.06. As for CUCUCGGUAGCCAAGGUGGUUUAAGGCGCAAGACUUUAAUUUAUCACUACGAAAUCUUGAGAUCGGGCGUUCGACUCGCCCCCGCGAGAUUUUUUCCUCGAGCAA, the nonsense suppression stood at 0.0285. With CUCUCGGUAGCCAAGUAGGUUUAAGGCGCAAGACUUUAAUUUAUCACUACGAAAUCUUGAGAUCGGGCGUUCGACUCGCCCCCGGGAGAUUUUUUCCUCGAGCAA the figure was 0.937; with CUCUCGGUAGCCAAGGUGGUUUAAGGCGCGAGACUUUAAUUUAUCACUACGAAAUCUUGAGAUGGGGCGUUCGACUCGCCCCCGGGAGAUUUUUUCCUCGAGCAA, ≤ 0.026. For CUCUCGGUAGCCAAGGUGGUUUAAGGCGCAAGACUUUAAUUUAUCACUACGAAAUCUUGAGAUCGGGCGUUCGACUCGUCCCCGGGAGAUUUUUUCCUCGAGCAA, the nonsense suppression was found to be 0.852. In the case of CUCUCGGUAGCCAAGGUGGUUUAAGGCGCAAGACUUUAAUUUAUCACUACGAACUCUUGAGAUCGGGCGUUCGACUCGCCUCCGGGAGAUUUUUUCCUCGAGCAA it was 0.0601; in that of CUCUCGGUAGCCAAGGUGGUUUAAGGCGCAAGACUUUAAUUUAUCACUACGAAAUCUUGAGAUCGGACGUUCGACUCGCCCCCGGGAGAUUUUUUCCUCGAGCAA, 0.178; in that of CUCUCGGUAGCCAAGGCGGUUUAAGGCGCAAGACUUUAAUUUAUCACUACGAAAUCUUGAGAUCGGGCGUUAGACUCGCCCCCGGGAGAUUUUUUCCUCGAGCAA, 0.27.

As for CUCUCGGUAGCCAAGGUGGUUUGAGGCGCAAGACUUUAAUUUAUCACUACGAAAUCUUGAGAUCGGGCGUUCGACUCGCCCCCGGGAGAUUUUUUCCUCGAGCAA, the nonsense suppression turned out to be 0.129.

Turning to CUCUCGGUAGCCAAGCUGGUUUAAGGCGCAAGACUUUAAUUUAUCACUACGAAAUCUUGAGAUCGGGCGUUCGACACGCCCCCGGGAGUUUUUUUCCUCGAGCAA, the nonsense suppression is ≤ 0.026. On to CUCUCGGUAGCCAAGUAGGUUUCAGGCGCAAGACUUUAAUUUAUCACUACGAAAUCUUGAGAUCGGGGGUUCGACUCGCCCCCGGGAGAUUUUUUCCUCGAGCAA, for which the nonsense suppression is ≤ 0.026. As to CUCUCGGUAGCCAAGGUGGUUUAAGGCGCAAGACUUUAAUUUAUCACUACGAAAUCUUGAGAUCGGGCGUUCGACUCGCCCCCGGGAGAUUUUUUCCUCGAGCAA, the nonsense suppression is 1.

For CUCUCGGUAGCCAAGGUGGUUUAACGCGCAAGACUUUAAUUUAUCACUACGAAAUCUUGAGAUCGGGCGUUCGACUCGCCCCCGGGAGAUUUUUUCCUCGAGCAA, the nonsense suppression was 0.2. As to CUCUCGGUAGCCAAGGUGGUUUAAGGCUCAAGACGUUAAUUUAUCACUACGAAAUCUUAAGAUCGGGCGUUCGACUCGCCCCCGAGAGAUUUUUUCCUCGAGCAA, the nonsense suppression was ≤ 0.026. Take CUCUCGGUAGCCAAGGUGGUUUAAGGCGCAAGACUUUAAUUUAUCACUACGAAUUCUUGAGAGCGGGCGUUCGACUCGCCCCCGGGAGAUUUUUUCCUCGAGCAA: the nonsense suppression turned out to be 0.278.

CUCUCGGUAGCCAAGGUGGUUUAACGCGCAAGACUUUAAUUUAUCACUACGAAAGCUUGAGAUCGGGCGUUCGACUCGCCCCCGGGAGAUUUUUUCCUCGAGCAA: the nonsense suppression is ≤ 0.026.

Regarding CUCUCGGUAGCCAAGGUGGUUUAAGGCGCAAGACUUUAAUUUAUCACUACGAAAUCUUGAGAUCGGGCGAUCGACUCGCCCACGGGAGAUUUUUUCCUCGAGCAA, the nonsense suppression is ≤ 0.026. In the case of CUCUCGGUAGCCAAGUAGGUUUAAGGCGCAGGACUUUAAUUUAUCACUACGAAAUCUUGAGAUCGGGCGUUGGACACUCCCCCGGGAGAUUUUUUCCUCGAGCAA it was ≤ 0.026; in that of CUCUCGGUAGCCAAGGUGGUUUAAGGCGCAAGACUUUAAUUUAUCACUACGAAAUCUUGAGAUCGGGCGUUCGACUCCCCCCCGGGAGAUUUUUUCCUCGAGCAA, 0.113; in that of CUCUCGGUAGCCAAGUAGGUUUUAGGCGCAAGACUUUAAUUUAUCACUACGAAAUCUUGAGAUCGGGCGUUCGACUCGCCCCCAGGAGAUUUUUUCCUCGAGCAA, ≤ 0.026. In the case of CUCUCGGUAGCCAAGGUGGUUUAAGGCGCAGGACUUUAAUUUAUCACUACGAAAUCUUGAGAUCGGGCGUUCGACUCGCCCCCGGGAGAUUUUUUCCUCGAGCAA it was 1.15; in that of CUCUCGGUAGCCAAGCUGGUUUAAGGCGCAAGACUUUAAUUUAUCACUACGAAACCUUGAGAUCGGGCGUUCGACUCGCCCCCGGGAGAUUUUUUCCUCGAGCAA, 0.769; in that of CUCUCGGUAGCCAAGCUGGUUCAAGGCGCAAGACUUUAAUUUAUCACUACGAAAUCUUGACAUCGGGCGUUCGACUCGCCCCCGGGAGAUUUUUUCCUCGAGCAA, 0.207.

The values above are taken from the RNAGym collection of RNA variant scans (doi:10.1101/gad.245936.114).
